Source: ChEMBL document CHEMBL4765319, “Identification of a new series of flavopiridol-like structures as kinase inhibitors with high cytotoxic potency” (Eur J Med Chem, 2020)
Each block holds one molecule with its values, some of them ahead of it.

How the values were obtained:
SK-OV-3 = test: Antiproliferative activity against human SKOV3 cells assessed as reduction in cell viability incubated for 72 hrs by CellTiter-Blue fluorescence assay; conditions: SK-OV-3, 72 h
[1] = target: T1, CDK2/Cyclin A2 (Homo sapiens) (UniProt P24941+P20248); test: Inhibition of human CDK2/cyclin A assessed as residual activity at 1 uM in presence of ATP by ADP-glo luminescent assay relative to control; format: protein-complex assay
How it was run: (§1)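 Human kinases assayed by ADP-Glo luminescence with 10 μM ATP, compound at 10 or 1 μM. Activity is expressed as % of maximal activity relative to a DMSO control, mean n = 2.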

[2] = target: T2, CDK9/cyclin T1 (Homo sapiens) (UniProt O60563+P50750); test: Inhibition of human CDK9/cyclin T assessed as residual activity at 1 uM in presence of ATP by ADP-glo luminescent assay relative to control; format: protein-complex assay
How it was run: as §1

Sus scrofa [3] = species: Sus scrofa; test: Inhibition of porcine CK1delta/epsilon assessed as residual activity at 1 uM in presence of ATP by ADP-glo luminescent assay relative to control
Leishmania major [4] = test: Inhibition of Leishmania major CK1 assessed as residual activity at 1 uM in presence of ATP by ADP-glo luminescent assay relative to control
Sus scrofa [5] = species: Sus scrofa; test: Inhibition of porcine CK1delta/epsilon assessed as residual activity at 10 uM in presence of ATP by ADP-glo luminescent assay relative to control
[6] = target: T1, CDK2/Cyclin A2 (Homo sapiens); test: Inhibition of human CDK2/cyclin A assessed as residual activity at 10 uM in presence of ATP by ADP-glo luminescent assay relative to control; format: protein-complex assay
How it was run: as §1

Plasmodium falciparum [7] = test: Inhibition of Plasmodium falciparum GSK3 assessed as residual activity at 10 uM in presence of ATP by ADP-glo luminescent assay relative to control
How it was run: (§2)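 Recombinant P. falciparum GSK3, bacterially expressed, in buffer A (10 mM MgCl2, 1 mM EGTA, 1 mM DTT, 25 mM Tris-HCl pH 7.5, 50 μg/ml heparin). Substrate 0.010 μg/μl GS-1 peptide, 10 μM ATP, ADP-Glo luminescence. Compound at 10 or 1 μM; % residual activity vs DMSO control, mean n = 2.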

[8] = target: T2, CDK9/cyclin T1 (Homo sapiens); test: Inhibition of human CDK9/cyclin T assessed as residual activity at 10 uM in presence of ATP by ADP-glo luminescent assay relative to control; format: protein-complex assay
How it was run: as §1

HCT-116 = test: Antiproliferative activity against human HCT-116 cells assessed as reduction in cell viability incubated for 72 hrs by CellTiter-Blue fluorescence assay; conditions: HCT-116, 72 h
PC-3 = test: Antiproliferative activity against human PC-3 cells assessed as reduction in cell viability incubated for 72 hrs by CellTiter-Blue fluorescence assay; conditions: PC-3, 72 h
K562 = test: Antiproliferative activity against human K562 cells assessed as reduction in cell viability incubated for 72 hrs by CellTiter-Blue resazurin fluorescence assay; conditions: K562, 72 h
MIA PaCa-2 = test: Antiproliferative activity against human MIA PaCa-2 cells assessed as reduction in cell viability incubated for 72 hrs by CellTiter-Blue fluorescence assay; conditions: MIA PaCa-2, 72 h
[9] = target: T3, Glycogen synthase kinase-3 beta (Homo sapiens, UniProt P49841); test: Inhibition of human GSK3beta assessed as residual activity at 10 uM in presence of ATP by ADP-glo luminescent assay relative to control
How it was run: as §1
Target sequence in this assay (P49841 whole entry, looked up): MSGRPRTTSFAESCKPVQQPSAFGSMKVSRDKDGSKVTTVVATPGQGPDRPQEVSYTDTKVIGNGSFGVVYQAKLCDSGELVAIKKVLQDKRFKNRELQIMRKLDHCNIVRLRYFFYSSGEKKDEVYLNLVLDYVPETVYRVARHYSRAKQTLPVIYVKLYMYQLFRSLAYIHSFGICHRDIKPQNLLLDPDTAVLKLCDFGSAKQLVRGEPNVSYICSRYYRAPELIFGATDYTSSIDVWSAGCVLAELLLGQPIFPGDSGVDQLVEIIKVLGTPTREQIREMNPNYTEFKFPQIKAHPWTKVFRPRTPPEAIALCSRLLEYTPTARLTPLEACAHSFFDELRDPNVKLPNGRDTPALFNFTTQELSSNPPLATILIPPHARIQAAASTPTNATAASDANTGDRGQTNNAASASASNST

[10] = target: T4, Cyclin-dependent kinase 5/CDK5 activator 1 (Homo sapiens) (UniProt Q00535+Q15078); test: Inhibition of human CDK5/p25 assessed as residual activity at 10 uM in presence of ATP by ADP-glo luminescent assay relative to control; format: protein-complex assay
How it was run: as §1

Sus scrofa [11] = species: Sus scrofa; test: Inhibition of porcine GSK3alpha/beta assessed as residual activity at 1 uM in presence of ATP by ADP-glo luminescent assay relative to control
How it was run: (§3)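 Porcine brain GSK3α/β, native and affinity-purified. Assayed by ADP-Glo luminescence with 10 μM ATP and 0.010 μg/μl GS-1 peptide substrate. Buffer A: 10 mM MgCl2, 1 mM EGTA, 1 mM DTT, 25 mM Tris-HCl pH 7.5, 50 μg/ml heparin. Compound tested at 10 or 1 μM. Result is % of maximal activity versus DMSO control, mean of n = 2.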

[12] = target: T3, Glycogen synthase kinase-3 beta; test: Inhibition of human GSK3beta assessed as residual activity at 1 uM in presence of ATP by ADP-glo luminescent assay relative to control
How it was run: as §1
Target sequence in this assay (P49841 whole entry, looked up): as above

NCI-N87 = test: Antiproliferative activity against human NCI-N87 cells assessed as reduction in cell viability incubated for 72 hrs by CellTiter-Blue fluorescence assay; conditions: NCI-N87, 72 h
Sus scrofa [13] = species: Sus scrofa; test: Inhibition of porcine GSK3alpha/beta assessed as residual activity at 10 uM in presence of ATP by ADP-glo luminescent assay relative to control
How it was run: as §3

[14] = target: T3, Glycogen synthase kinase-3 beta; test: Inhibition of human GSK3beta in presence of ATP by ADP-glo luminescent assay
How it was run: (§4)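 Human kinases tested over roughly 0.0003–10 μM by ADP-Glo luminescence with 10 μM ATP, in duplicate. IC50 is taken from dose-response curves.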
Target sequence in this assay (P49841 whole entry): as the sequence (P49841 whole entry, looked up) above

CDK9/cyclin T1 = CDK9/cyclin T1 (Homo sapiens, UniProt P50750); test: Inhibition of human CDK9/cyclin T in presence of ATP by ADP-glo luminescent assay; format: protein-complex assay
How it was run: as §4

CDK2/Cyclin A2 = CDK2/Cyclin A2 (Homo sapiens, UniProt P24941); test: Inhibition of human CDK2/cyclin A in presence of ATP by ADP-glo luminescent assay; format: protein-complex assay
How it was run: as §4

Plasmodium falciparum [15] = test: Inhibition of Plasmodium falciparum GSK3 assessed as residual activity at 1 uM in presence of ATP by ADP-glo luminescent assay relative to control
How it was run: as §2

SK-BR-3 = test: Antiproliferative activity against human SK-BR-3 cells assessed as reduction in cell viability incubated for 72 hrs by CellTiter-Blue fluorescence assay; conditions: SK-BR-3, 72 h
Leishmania major [16] = test: Inhibition of Leishmania major CK1 assessed as residual activity at 10 uM in presence of ATP by ADP-glo luminescent assay relative to control
[17] = target: Cyclin-dependent kinase 5/CDK5 activator 1 (Homo sapiens, UniProt Q00535); test: Inhibition of human CDK5/p25 in presence of ATP by ADP-glo luminescent assay; format: protein-complex assay
How it was run: as §4

[18] = target: T4, Cyclin-dependent kinase 5/CDK5 activator 1 (Homo sapiens); test: Inhibition of human CDK5/p25 assessed as residual activity at 1 uM in presence of ATP by ADP-glo luminescent assay relative to control; format: protein-complex assay
How it was run: as §1

Sequence of CDK9/cyclin T1 (O60563 whole entry): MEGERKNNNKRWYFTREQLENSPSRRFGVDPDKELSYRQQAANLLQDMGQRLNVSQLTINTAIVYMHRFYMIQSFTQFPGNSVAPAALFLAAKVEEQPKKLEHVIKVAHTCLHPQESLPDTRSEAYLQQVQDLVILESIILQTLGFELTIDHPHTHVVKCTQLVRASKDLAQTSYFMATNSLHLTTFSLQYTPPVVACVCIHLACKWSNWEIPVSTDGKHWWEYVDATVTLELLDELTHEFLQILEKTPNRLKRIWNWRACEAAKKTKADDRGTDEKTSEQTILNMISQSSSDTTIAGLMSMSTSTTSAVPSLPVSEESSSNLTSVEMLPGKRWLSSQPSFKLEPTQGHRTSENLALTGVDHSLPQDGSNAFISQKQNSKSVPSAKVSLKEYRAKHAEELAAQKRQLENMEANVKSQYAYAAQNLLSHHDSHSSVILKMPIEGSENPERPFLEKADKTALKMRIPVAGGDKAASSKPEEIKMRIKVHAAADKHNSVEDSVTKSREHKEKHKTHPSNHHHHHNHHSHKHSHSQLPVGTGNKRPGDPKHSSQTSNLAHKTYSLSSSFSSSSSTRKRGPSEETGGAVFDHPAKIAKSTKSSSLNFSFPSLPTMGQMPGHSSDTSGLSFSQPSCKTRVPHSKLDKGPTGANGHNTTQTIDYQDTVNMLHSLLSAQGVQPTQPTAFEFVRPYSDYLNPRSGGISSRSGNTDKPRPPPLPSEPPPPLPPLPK
Sequence of CDK9/cyclin T1 (P50750 whole entry): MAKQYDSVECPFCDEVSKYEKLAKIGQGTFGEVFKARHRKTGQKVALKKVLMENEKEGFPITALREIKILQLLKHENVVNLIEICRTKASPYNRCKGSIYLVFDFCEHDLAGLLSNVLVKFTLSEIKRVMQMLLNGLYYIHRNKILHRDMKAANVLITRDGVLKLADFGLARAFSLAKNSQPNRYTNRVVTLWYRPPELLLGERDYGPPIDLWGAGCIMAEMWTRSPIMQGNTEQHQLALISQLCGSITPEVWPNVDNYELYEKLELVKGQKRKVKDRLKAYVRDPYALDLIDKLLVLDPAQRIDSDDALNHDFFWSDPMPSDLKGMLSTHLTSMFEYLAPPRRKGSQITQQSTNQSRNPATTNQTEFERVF
Sequence of Cyclin-dependent kinase 5/CDK5 activator 1 (Q00535 whole entry): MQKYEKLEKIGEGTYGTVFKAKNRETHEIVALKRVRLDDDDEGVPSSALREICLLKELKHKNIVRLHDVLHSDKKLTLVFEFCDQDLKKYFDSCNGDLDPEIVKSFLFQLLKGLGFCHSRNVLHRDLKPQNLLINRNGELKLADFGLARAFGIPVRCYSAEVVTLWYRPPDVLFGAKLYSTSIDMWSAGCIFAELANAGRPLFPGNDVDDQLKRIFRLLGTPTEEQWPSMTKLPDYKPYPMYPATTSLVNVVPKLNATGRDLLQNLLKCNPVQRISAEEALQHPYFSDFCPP
Sequence of Cyclin-dependent kinase 5/CDK5 activator 1 (Q15078 whole entry, further chain): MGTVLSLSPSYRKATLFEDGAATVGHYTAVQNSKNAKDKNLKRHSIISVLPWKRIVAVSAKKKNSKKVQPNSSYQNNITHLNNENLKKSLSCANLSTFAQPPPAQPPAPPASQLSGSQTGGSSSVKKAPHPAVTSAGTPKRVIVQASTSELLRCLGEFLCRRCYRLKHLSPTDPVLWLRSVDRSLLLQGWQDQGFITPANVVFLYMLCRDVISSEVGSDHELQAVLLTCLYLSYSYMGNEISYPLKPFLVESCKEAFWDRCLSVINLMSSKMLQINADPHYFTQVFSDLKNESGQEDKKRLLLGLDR
T4 sequence (Q00535 whole entry): as the sequence (Q00535 whole entry) above
T4 sequence (Q15078 99-307 partner limits assumed): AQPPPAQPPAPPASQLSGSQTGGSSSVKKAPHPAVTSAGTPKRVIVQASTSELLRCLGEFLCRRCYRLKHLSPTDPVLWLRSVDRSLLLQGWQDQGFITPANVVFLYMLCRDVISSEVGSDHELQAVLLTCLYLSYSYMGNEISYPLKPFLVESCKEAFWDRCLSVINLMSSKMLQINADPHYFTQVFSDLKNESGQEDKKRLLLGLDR

IC50 (SK-OV-3): 7790 nM
Compound: COC(=O)[C@@H](CSc1ccc(-c2cc(=O)c3c(O)cc(O)c(C4=CCN(C)CC4)c3o2)cc1)NC(=O)OC(C)(C)C

Compound: CN1CC=C(c2c(O)cc(O)c3c(=O)cc(-c4ccc(SCCC(=O)NO)cc4)oc23)CC1
IC50 (SK-OV-3): > 10000 nM

IC50 (SK-OV-3): > 10000 nM
Compound: CN1CC=C(c2c(O)cc(O)c3c(=O)cc(-c4ccc(S[C@@H]5O[C@@H](CO)C(O)C(O)[C@@H]5O)cc4)oc23)CC1 (single isomer, unassigned)

Compound: CN1CC=C(c2c(O)cc(O)c3c(=O)cc(-c4ccc(Nc5ccccc5)cc4)oc23)CC1
IC50 (SK-OV-3): 1200 nM

IC50 (SK-OV-3): 2330 nM
Compound: CC(=O)OC[C@@H]1O[C@@H](Sc2ccc(-c3cc(=O)c4c(O)cc(O)c(C5=CCN(C)CC5)c4o3)c(Cl)c2)[C@@H](OC(C)=O)C(OC(C)=O)C1OC(C)=O (single isomer, unassigned)

Activity [1]: 33% | Activity [2]: 2% | Activity (Sus scrofa [3]): 78% | Activity (Leishmania major [4]): 88% | Activity (Sus scrofa [5]): 43% | Activity [6]: 14% | Activity (Plasmodium falciparum [7]): > 100% | Activity [8]: 0% | IC50 (HCT-116): 173 nM | IC50 (PC-3): 243 nM | IC50 (K562): 300 nM | IC50 (MIA PaCa-2): 448 nM | IC50 (SK-OV-3): 295 nM | Activity [9]: 6% | Activity [10]: 5% | Activity (Sus scrofa [11]): 53% | Activity [12]: 25% | Activity (Sus scrofa [13]): 11% | IC50 [14]: 356 nM | IC50 (CDK9/cyclin T1): 9 nM | IC50 (CDK2/Cyclin A2): 469 nM | Activity (Plasmodium falciparum [15]): > 100% | IC50 (SK-BR-3): 352 nM | Activity (Leishmania major [16]): 54% | IC50 [17]: 195 nM | Activity [18]: 10%
Compound: CN1CC=C(c2c(O)cc(O)c3c(=O)cc(-c4ccc(Sc5nc(-c6ccccc6)c[nH]5)cc4)oc23)CC1
IC50 (NCI-N87): 4800 nM

IC50 (SK-OV-3): > 10000 nM
Compound: CC(=O)N[C@H](CSc1ccc(-c2cc(=O)c3c(O)cc(O)c(C4=CCN(C)CC4)c3o2)cc1)C(=O)O

IC50 (SK-OV-3): 6850 nM
Compound: CN1CC=C(c2c(O)cc(O)c3c(=O)cc(-c4ccc(SCCC(=O)NOC5CCCCO5)cc4)oc23)CC1 (centres undefined)

Activity [1]: 35% | Activity [2]: 8% | Activity (Sus scrofa [3]): 91% | Activity (Leishmania major [4]): 99% | Activity (Sus scrofa [5]): 69% | Activity [6]: 5% | Activity (Plasmodium falciparum [7]): 54% | Activity [8]: 10% | IC50 (HCT-116): 293 nM | IC50 (PC-3): 742 nM | IC50 (K562): 194 nM | IC50 (MIA PaCa-2): 852 nM | IC50 (SK-OV-3): 595 nM | Activity [9]: -8% | Activity [10]: 4% | Activity (Sus scrofa [11]): 36% | Activity [12]: 6% | Activity (Sus scrofa [13]): 11% | IC50 [14]: 117 nM | IC50 (CDK9/cyclin T1): 8 nM | IC50 (CDK2/Cyclin A2): 162 nM | Activity (Plasmodium falciparum [15]): 85% | IC50 (SK-BR-3): 254 nM | Activity (Leishmania major [16]): 40% | IC50 [17]: 121 nM | Activity [18]: 14%
Compound: CN1CC=C(c2c(O)cc(O)c3c(=O)cc(-c4ccc(Sc5nc6ccccc6[nH]5)cc4)oc23)CC1
IC50 (NCI-N87): 183 nM

Activity [1]: 46% | Activity [2]: 2% | Activity (Sus scrofa [3]): 86% | Activity (Leishmania major [4]): 81% | Activity (Sus scrofa [5]): 48% | Activity [6]: 22% | Activity (Plasmodium falciparum [7]): 64% | Activity [8]: 3% | IC50 (HCT-116): 170 nM | IC50 (PC-3): 326 nM | IC50 (K562): 36 nM | IC50 (MIA PaCa-2): 361 nM | IC50 (SK-OV-3): 333 nM | Activity [9]: 4% | Activity [10]: 14% | Activity (Sus scrofa [11]): 43% | Activity [12]: 14% | Activity (Sus scrofa [13]): 4% | IC50 [14]: 216 nM | IC50 (CDK9/cyclin T1): 15 nM | IC50 (CDK2/Cyclin A2): 1560 nM | Activity (Plasmodium falciparum [15]): > 100% | IC50 (SK-BR-3): 66.6 nM | Activity (Leishmania major [16]): 35% | IC50 [17]: 550 nM | Activity [18]: 42%
Compound: CN1CC=C(c2c(O)cc(O)c3c(=O)cc(-c4ccc(Sc5nc6ccccc6[nH]5)cc4Cl)oc23)CC1
IC50 (NCI-N87): 12 nM

IC50 (SK-OV-3): 1200 nM
Compound: COc1ccc2[nH]c(Sc3ccc(-c4cc(=O)c5c(O)cc(O)c(C6=CCN(C)CC6)c5o4)cc3)nc2c1
